The source of these data is ChEMBL document CHEMBL4842372, “Discovery of ARD-2585 as an Exceptionally Potent and Orally Active PROTAC Degrader of Androgen Receptor for the Treatment of Advanced Prostate Cancer” (J Med Chem, 2021).

Calls of active or inactive are those of the source. The calls are words filed in the database; no cut-off is given here.

The term Kp denotes the ratio of the level in a tissue or fluid to that in plasma or blood. What is called inhibition is the drop in the measured response relative to a control, in per cent.

Series [1] concerns the target T1, Protein cereblon/Androgen receptor (Homo sapiens, UniProt P10275+Q96SW2). The series can be described thus: Protac activity at CRBN/AR in human VCaP cells assessed as reduction in AR protein level at 100 nM after 3 hrs in presence of thalidomide by Western blot analysis. (In general: A western blot detects proteins with antibodies after separation by electrophoresis.)

The target in series [2] is Protein cereblon/Androgen receptor (Homo sapiens, UniProt P10275+Q96SW2, T878A). The settings on record: lncap.
Protein cereblon/Androgen receptor (Homo sapiens, UniProt P10275+Q96SW2, T878A), sequence (P10275 whole entry T878A, stated change not applied): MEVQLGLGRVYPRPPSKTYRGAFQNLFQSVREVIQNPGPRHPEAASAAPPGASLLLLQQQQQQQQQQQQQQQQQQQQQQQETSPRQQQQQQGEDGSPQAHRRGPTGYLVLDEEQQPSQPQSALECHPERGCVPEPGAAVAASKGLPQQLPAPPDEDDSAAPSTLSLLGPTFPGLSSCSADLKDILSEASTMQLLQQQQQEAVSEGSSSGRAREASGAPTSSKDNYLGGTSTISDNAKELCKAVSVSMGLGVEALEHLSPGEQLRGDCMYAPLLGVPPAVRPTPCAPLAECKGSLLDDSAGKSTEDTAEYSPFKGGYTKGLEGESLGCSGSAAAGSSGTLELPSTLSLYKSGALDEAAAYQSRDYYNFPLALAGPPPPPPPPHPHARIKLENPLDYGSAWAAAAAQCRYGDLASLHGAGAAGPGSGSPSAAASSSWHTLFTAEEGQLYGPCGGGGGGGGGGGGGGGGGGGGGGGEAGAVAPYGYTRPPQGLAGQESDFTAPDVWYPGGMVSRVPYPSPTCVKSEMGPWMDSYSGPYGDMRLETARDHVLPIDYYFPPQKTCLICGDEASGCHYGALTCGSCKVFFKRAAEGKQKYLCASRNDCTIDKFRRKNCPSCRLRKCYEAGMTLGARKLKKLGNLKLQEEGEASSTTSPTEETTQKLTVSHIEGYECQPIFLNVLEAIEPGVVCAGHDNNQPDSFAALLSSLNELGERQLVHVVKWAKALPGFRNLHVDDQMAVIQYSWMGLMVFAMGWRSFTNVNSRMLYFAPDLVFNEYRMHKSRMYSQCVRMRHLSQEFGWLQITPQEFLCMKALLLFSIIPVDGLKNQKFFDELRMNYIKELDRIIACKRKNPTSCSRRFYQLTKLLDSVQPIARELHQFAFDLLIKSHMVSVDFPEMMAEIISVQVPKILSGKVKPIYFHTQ
Protein cereblon/Androgen receptor (Homo sapiens, UniProt P10275+Q96SW2, T878A), sequence (Q96SW2 whole entry, stated change not applied): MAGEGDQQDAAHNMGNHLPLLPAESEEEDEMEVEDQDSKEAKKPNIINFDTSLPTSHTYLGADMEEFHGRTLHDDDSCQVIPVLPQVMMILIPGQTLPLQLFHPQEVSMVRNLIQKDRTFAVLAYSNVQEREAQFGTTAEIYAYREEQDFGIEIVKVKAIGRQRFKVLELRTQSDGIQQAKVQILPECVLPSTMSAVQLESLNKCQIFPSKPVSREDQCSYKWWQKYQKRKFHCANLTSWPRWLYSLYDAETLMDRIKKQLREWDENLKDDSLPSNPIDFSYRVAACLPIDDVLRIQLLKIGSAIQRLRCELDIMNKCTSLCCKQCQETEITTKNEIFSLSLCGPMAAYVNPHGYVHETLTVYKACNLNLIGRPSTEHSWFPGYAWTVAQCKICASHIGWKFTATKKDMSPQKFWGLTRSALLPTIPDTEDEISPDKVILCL
A short description of series [3]: Drug distribution in CB17:SCID mouse xenografted with human VCaP cells assessed as prostate gland to plasma ratio at 20 mg/kg, po measured at 24 hrs by LCMS analysis. The format is ADME, organism-based. Put shortly:
(§1)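 Tumor-bearing male CB17 SCID mice (VCaP xenografts) given one 20 mg/kg oral dose in 100% PEG200, three mice per time point; plasma, tumor, liver, kidney, prostate and heart taken at 1, 6 and 24 h; tissues homogenised in water/acetonitrile, protein precipitated with cold acetonitrile, drug quantified by LC–MS/MS; ratios are tissue over plasma level.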

For series [4], the target named is T1, Protein cereblon/Androgen receptor. Briefly: Protac activity at CRBN/AR in human 22Rv1 cells assessed as reduction in AR protein level at 30 nM after 24 hrs by Western blot analysis relative to control. The format is cell-based. The gist of the method: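 Western blot of AR after 24 h exposure to a concentration series in ATCC-derived cells, all with 10% FBS at 37 °C and 5% CO2: LNCaP and 22Rv1 in RPMI1640, VCaP in DMEM with Glutamax, MDA-PCa-2b in F-12K. Lysis in RIPA with protease and phosphatase inhibitors, then 4–12% SDS-PAGE and PVDF transfer. Band minus background is normalised to GAPDH.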

Series [5] concerns Protein cereblon/Androgen receptor (Homo sapiens), P10275+Q96SW2 [T878A]. The series can be described thus: Protac activity at CRBN/AR T878A mutant in human LNCaP cells assessed as reduction in AR protein level at 100 nM after 3 hrs in presence of MG-132 by Western blot analysis.
The test system is the same in series [6]. Briefly: Protac activity at CRBN/AR T878A mutant in human LNCaP cells assessed as reduction in AR protein level at 100 nM after 3 hrs in presence of N-((1r,4r)-4-((3-chloro-4-cyanophenyl)(methyl)amino)cyclohexyl)-4-(4-methylpiperazin-1-yl)benzamide by Western blot analysis.
Series [7] in a line: Drug distribution in CB17:SCID mouse xenografted with human VCaP cells assessed as tumor to plasma ratio at 20 mg/kg, po measured at 6 hrs by LCMS analysis. The format is ADME, organism-based. The gist of the method:
as §1
(In general: In xenograft studies the graft and the host belong to different species.)

The test system of series [8] is Protein cereblon/Androgen receptor (Homo sapiens), P10275+Q96SW2 [T878A]. Briefly: Protac activity at CRBN/AR T878A mutant in human LNCaP cells assessed as reduction in AR protein level at 100 nM after 3 hrs in presence of thalidomide by Western blot analysis.
The subject of series [9] is VCaP. The series can be described thus: Antitumor activity against human VCaP cells xenografted in CB17:SCID mouse assessed as reduction in AR protein level in tumor at 10 mg/kg, po for 3 days measured at 24 hrs by Western blot analysis. The settings on record: 72 h, time 3 day. The format is functional. Put shortly:
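Male CB17 SCID mice bearing subcutaneous VCaP tumors (5 × 10^6 cells in Matrigel); dosed by oral gavage in 100% PEG200 at 10 mg/kg daily for 3 days; tumors harvested 3, 6 and 24 h post-dose, lysed in RIPA, Western blot for AR with GAPDH loading control, bands quantified by densitometry relative to loading control.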

The nature of series [10]: Drug distribution in heart of CB17:SCID mouse xenografted with human VCaP cells at 20 mg/kg, po measured at 6 hrs by LCMS analysis. The format is ADME, organism-based. The settings on record: read-out: Drug uptake. Put shortly: as §1
Series [11] relates to VCaP. The series can be described thus: Antitumor activity against human VCaP cells xenografted in CB17:SCID mouse assessed as tumor growth inhibition at 10 mg/kg, po treated for 37 days relative to control. Type of series: functional. The settings on record: 888 h, time 37 day, read-out: TGI.
The nature of series [12]: Drug distribution in liver of CB17:SCID mouse xenografted with human VCaP cells at 20 mg/kg, po measured at 24 hrs by LCMS analysis. The format is ADME, organism-based. The settings on record: read-out: Drug uptake. The gist of the method: as §1
Series [13] can be described thus: Drug distribution in heart of CB17:SCID mouse xenografted with human VCaP cells at 20 mg/kg, po measured at 24 hrs by LCMS analysis. The format is ADME, organism-based. The settings on record: read-out: Drug uptake. The gist of the method:
as §1

Series [14] in a line: Drug distribution in kidney of CB17:SCID mouse xenografted with human VCaP cells at 20 mg/kg, po measured at 24 hrs by LCMS analysis. Type of series: ADME, organism-based. The settings on record: read-out: Drug uptake. Put shortly:
as §1

T1 sequence (P10275 whole entry, looked up): as the sequence (P10275 whole entry T878A, stated change not applied) above, with A878T counted along it
T1 sequence (Q96SW2 whole entry, looked up): as the sequence (Q96SW2 whole entry, stated change not applied) above

For the compound `CN(c1ccc(C#N)c(Cl)c1)[C@H]1CC[C@H](NC(=O)c2ccc(N3CCN(C4CN(c5ccc6c(c5)C(=O)N(C5CCC(=O)NC5=O)C6=O)C4)CC3)cc2)CC1` (some centres undefined), the outcome in series [1], in series [5], in series [6] and in [8] was inactive. Besides, the DC50 in series [2] came to 0.1 nM. Besides, the Kp at 24 h in series [3] amounted to 0.5. In addition, the inhibition in series [4] amounted to 80%. Besides, the Kp at 6 h in series [7] is 1.5. For the same compound, the inhibition in vivo at 10 mg/kg was found to be 78% in [9] and 54.9% in series [11]. Further, the concentration at 6 h in series [10] came out at 339 ng/g. The concentration at 24 h is 6870 ng/g in [12], 683 ng/g in series [13] and 366 ng/g in [14].
